Active and inactive are the calls of the source. The rule behind the calls is not given here.

The text below walks through data of ChEMBL document CHEMBL4052795, “Synthesis and evaluation of modified chalcone based p53 stabilizing agents” (2017).

The subject of assay [1] is HCT-116. Kind of assay: Antiproliferative activity against human HCT116 cells assessed as growth inhibition after 3 days by SRB assay. The assay is classed as functional. The settings on record: HCT-116, 72 h. In short, it runs like this: (§1)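 Cells treated in duplicate in 96-well format with three-fold serial dilutions from 50 µM; DMSO solvent control, Nutlin-3 positive control. Sulforhodamine B staining after 3 days; GI50 derived from dilution series.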

Assay [2] deals with HCT-116. Put plainly: Antiproliferative activity against human HCT116 cells at 50 uM after 3 days by SRB assay relative to control. The class given is functional. The settings on record: HCT-116, 72 h.
Assay [3] relates to HCT-116. Put plainly: Antiproliferative activity against human HCT116 cells at 25 uM after 3 days by SRB assay relative to control. The class given is functional. The settings on record: HCT-116, 72 h.
For the next assay, the system named is CAL-51. Put plainly: Antiproliferative activity against human CAL51 cells assessed as growth inhibition after 3 days by SRB assay. The class given is functional. The settings on record: CAL-51, 72 h. In a few lines: as §1
The target of assay [4] is Cellular tumor antigen p53 (Homo sapiens) (UniProt P04637). Kind of assay: Induction of p53 stabilization in human HCT116 cells assessed as increase in p53 expression levels at 12.5 uM measured up to 90 mins in presence of varying concentrations of cycloheximide by immunoblot analysis. The assay is classed as cell-based. In a few lines: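 Cycloheximide chase in HCT116: cells given cycloheximide with or without 12.5 µM compound, samples collected at timed points; immunoblot for p53 and alpha-tubulin, p53 normalized to alpha-tubulin.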
Chain of Cellular tumor antigen p53 (Homo sapiens) (P04637 whole entry, looked up): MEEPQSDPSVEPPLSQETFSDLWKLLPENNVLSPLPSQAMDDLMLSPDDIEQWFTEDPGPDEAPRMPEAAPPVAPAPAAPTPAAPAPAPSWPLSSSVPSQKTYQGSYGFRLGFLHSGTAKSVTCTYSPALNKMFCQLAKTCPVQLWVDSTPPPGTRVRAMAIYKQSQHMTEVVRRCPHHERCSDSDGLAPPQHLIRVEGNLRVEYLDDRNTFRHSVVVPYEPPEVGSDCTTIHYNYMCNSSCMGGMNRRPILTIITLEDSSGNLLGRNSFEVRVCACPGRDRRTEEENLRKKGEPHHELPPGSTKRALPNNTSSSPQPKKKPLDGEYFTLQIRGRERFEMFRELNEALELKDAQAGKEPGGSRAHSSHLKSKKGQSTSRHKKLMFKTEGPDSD

Assay [5] has the same target. Put plainly: Induction of p53 stabilization in human HCT116 cells assessed as ratio of p53 expression levels to GAPDH expression levels after 8 hrs by immunoblot analysis. The class given is cell-based. In short, it runs like this:
(§2)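 HCT116 treated with 6.25, 12.5 or 25 µM for 4 or 8 h; 10 µM Nutlin-3 positive control, DMSO solvent control. Lysates immunoblotted for p53 and GAPDH; band densities quantified, p53 normalized to GAPDH and expressed as fold change versus DMSO.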

Assay [6] shares this target. Kind of assay: Induction of p53 stabilization in human HCT116 cells assessed as ratio of p53 expression levels to GAPDH expression levels at 12.5 uM after 8 hrs by immunoblot analysis. The assay is classed as cell-based. In a few lines:
as §2

For assay [7] the target is unchanged. Kind of assay: Induction of p53 stabilization in human HCT116 cells assessed as ratio of p53 expression levels to GAPDH expression levels at 25 uM after 4 hrs by immunoblot analysis. The assay is classed as cell-based. In a few lines:
as §2

Assay [8] has the same target. Put plainly: Induction of p53 stabilization in human HCT116 cells assessed as ratio of p53 expression levels to GAPDH expression levels at 25 uM after 8 hrs by immunoblot analysis. The assay is classed as cell-based. In a few lines: as §2
Assay [9] has the same target. Kind of assay: Induction of p53 stabilization in human HCT116 cells assessed as ratio of p53 expression levels to GAPDH expression levels at 6.25 uM after 4 hrs by immunoblot analysis. The assay is classed as cell-based. In short, it runs like this:
as §2

Assay [10] shares this target. Put plainly: Induction of p53 stabilization in human HCT116 cells assessed as ratio of p53 expression levels to GAPDH expression levels at 6.25 uM after 8 hrs by immunoblot analysis. The class given is cell-based. In short, it runs like this:
as §2

Assay [11] has the same target. Put plainly: Induction of p53 stabilization in human HCT116 cells assessed as ratio of p53 expression levels to GAPDH expression levels after 4 hrs by immunoblot analysis. The class given is cell-based. In a few lines: as §2
Assay [12] has the same target. Kind of assay: Induction of p53 stabilization in human HCT116 cells assessed as ratio of p53 expression levels to GAPDH expression levels at 12.5 uM after 4 hrs by immunoblot analysis. The assay is classed as cell-based. In short, it runs like this:
as §2

For assay [13] the target is unchanged. Put plainly: Induction of p53 stabilization in human HCT116 cells assessed as increase in p53 expression levels at 6.25 to 25 uM after 8 hrs by immunoblot analysis. The class given is cell-based. In short, it runs like this: as §2
Assay [14] shares this target. Put plainly: Induction of p53 stabilization in human HCT116 cells assessed as increase in p53 expression levels at 6.25 to 25 uM after 4 hrs by immunoblot analysis. The class given is cell-based. In short, it runs like this:
as §2

In the case of `COc1cccc(/C=C/C(=O)c2ccc(OCc3ccccc3)cc2)c1`, the concentration for 50% growth inhibition (GI50) with HCT-116 [1] came to 35.4 µM; with CAL-51, 13.7 µM. In the assay with HCT-116 [2], this compound returned an inhibition at 50 µM of 76%. 25 µM produced 35.4% inhibition in the assay on HCT-116 [3].

For `COc1ccc(/C=C/C(=O)c2ccccc2)cc1` [4-METHOXY CHALCONE], the outcome in assay [4] was Active. Besides, the GI50 with HCT-116 [1] came to 3.86 µM; with CAL-51 it was 2.69 µM. In addition, the Activity result in [5] and in assay [11] was “Dose-dependent effect” throughout. Further, the inhibition at 50 µM in the assay with HCT-116 [2] turned out to be 99.7%. The Ratio was 1.2 in [6]; 1.53 in assay [7]; 1.7 in assay [8]; 1.11 in assay [9]; 1.34 in assay [10]; 1.41 in assay [12]. The compound further registered an inhibition at 25 µM in the assay with HCT-116 [3] of 100%.

For the compound `O=C(/C=C/c1ccc(Cl)cc1)c1ccccc1` [4-CHLORO CHALCONE], the GI50 with HCT-116 [1] worked out at 16.5 µM; with CAL-51, 5.85 µM. Also, the Activity result in assay [5] and in assay [11] was “Dose-dependent effect” throughout. In the assay on HCT-116 [2], this compound came in with an inhibition at 50 µM of 100%. In addition, the Ratio in assay [6] amounted to 1.15; in [7], 3.62; in [8] it was 1.76; in [9], 1.24; in assay [10], 1.38; in assay [12], 3.1. For the same compound, the inhibition at 25 µM with HCT-116 [3] was found to be 97.5%.

Turning to `Cc1ccc(COc2ccc(C(=O)/C=C/c3ccc(Cl)cc3)cc2)cc1`, the GI50 in the assay on HCT-116 [1] and in the assay with CAL-51 was above 50 µM each time. The same compound came in with an inhibition at 50 µM with HCT-116 [2] of 16.9%. In the assay on HCT-116 [3], this compound yielded an inhibition at 25 µM of 12.3%.

Regarding `O=C(/C=C/c1ccccc1Cl)c1ccc(OCc2ccccc2)cc1`, the GI50 in the assay with HCT-116 [1] was 14.9 µM; with CAL-51 it was 7.1 µM. The inhibition at 50 µM in the assay on HCT-116 [2] was found to be 99.7%. Besides, at 25 µM the inhibition in the assay with HCT-116 [3] was 54.5%.

Consider `Cc1ccc(COc2ccc(C(=O)/C=C/c3ccccc3)cc2)cc1`, for which the GI50 is above 50 µM with HCT-116 [1] and 43.2 µM in the assay on CAL-51. Besides, 25 µM produced 4% inhibition in the assay on HCT-116 [3].

Turning to `O=C(/C=C/c1ccc(F)cc1)c1ccc(OCc2ccccc2)cc1`, the GI50 with HCT-116 [1] and in the assay with CAL-51 was above 50 µM each time.

`O=C(/C=C/c1ccc(OCc2ccccc2)cc1)c1ccccc1`: the GI50 in the assay on HCT-116 [1] was above 50 µM; in the assay with CAL-51, 24.7 µM. Besides, the inhibition at 50 µM with HCT-116 [2] was found to be 49.5%. This compound also displayed an inhibition at 25 µM in the assay with HCT-116 [3] of 52.3%.

On to `COc1ccc(CCC(=O)c2ccccc2)cc1`, for which, in the assay with HCT-116 [1], the GI50 was above 100 µM. Also, the result in [13] and in assay [14] was inactive.

For `O=C(/C=C/c1ccccc1[N+](=O)[O-])c1ccccc1`, the concentration for 50% growth inhibition (GI50) in the assay on HCT-116 [1] worked out at 7.69 µM; with CAL-51, 2.59 µM. Besides, in the assay on HCT-116 [2], the inhibition at 50 µM stood at 100%. In the assay on HCT-116 [3], this compound yielded an inhibition at 25 µM of 100%.

As to `O=C(/C=C/c1ccccc1)c1ccc(OCc2ccccc2)cc1`, the GI50 in the assay on HCT-116 [1] is above 50 µM; in the assay on CAL-51, 28.9 µM. In the assay on HCT-116 [2], this compound had an inhibition at 50 µM of 33.8%. This compound gave an inhibition at 25 µM in the assay on HCT-116 [3] of 24.3%.

Consider `O=C(/C=C/c1ccc(Cl)cc1)c1ccc(OCc2ccccc2)cc1`, for which the GI50 in the assay with HCT-116 [1] and in the assay with CAL-51 was above 50 µM each time. The inhibition at 25 µM in the assay with HCT-116 [3] stood at 0.3%.

`Cc1ccc(COc2ccc(C(=O)/C=C/c3ccc(F)cc3)cc2)cc1`: the concentration for 50% growth inhibition (GI50) in the assay on HCT-116 [1] and in the assay on CAL-51 was above 50 µM each time. In the assay on HCT-116 [2], testing at 50 µM gave an inhibition of 15.4%.

For the compound `COc1ccc(/C=C/C(=O)c2ccc(OCc3ccccc3)cc2)cc1`, the GI50 is 36.9 µM in the assay on HCT-116 [1] and above 50 µM in the assay with CAL-51. In the assay on HCT-116 [2], this compound had an inhibition at 50 µM of 13.2%. Further, in the assay on HCT-116 [3], the inhibition at 25 µM stood at 9.5%.

As to `O=C(/C=C/c1ccc([N+](=O)[O-])cc1)c1ccccc1`, the GI50 with HCT-116 [1] was found to be 3.13 µM; in the assay with CAL-51 it was 1.21 µM. The inhibition at 50 µM in the assay on HCT-116 [2] amounted to 100%. In the assay on HCT-116 [3], this compound showed an inhibition at 25 µM of 99.7%.

In the case of `COc1cc(/C=C/C(=O)c2ccccc2)cc(OC)c1OC`, the values for the GI50 in the assay with HCT-116 [1] and in the assay on CAL-51 were 0.473 µM and 0.78 µM, respectively. Besides, the inhibition at 50 µM with HCT-116 [2] came out at 99.7%. In addition, the inhibition at 25 µM in the assay with HCT-116 [3] is 99.4%.

With `COc1ccc(C(=O)/C=C/c2ccccc2)cc1` [4'-METHOXYCHALCONE], the figures for the 50% growth inhibitory concentration (GI50) in the assay with HCT-116 [1] and in the assay on CAL-51 were 3.57 µM and 3.33 µM, respectively. Further, the inhibition at 50 µM in the assay with HCT-116 [2] turned out to be 98.2%. Besides, testing at 25 µM in the assay on HCT-116 [3] gave an inhibition of 99.7%.

Regarding `COc1ccc(C2=N[C@H](c3ccc(Cl)cc3)[C@H](c3ccc(Cl)cc3)N2C(=O)N2CCNC(=O)C2)c(OC(C)C)c1`, the GI50 in the assay on HCT-116 [1] was found to be 1.52 µM.

Consider `O=C(/C=C/c1cccc([N+](=O)[O-])c1)c1ccccc1`, for which the GI50 was 4.47 µM with HCT-116 [1] and 1.08 µM in the assay with CAL-51. For the same compound, 50 µM produced 99.7% inhibition with HCT-116 [2]. 25 µM produced 100% inhibition with HCT-116 [3].

For `O=C(/C=C/c1ccccc1)c1ccccc1` [CHALCONE], the GI50 with HCT-116 [1] stood at 3.96 µM; with CAL-51, 1.85 µM. Further, testing at 50 µM in the assay with HCT-116 [2] gave an inhibition of 97.5%. In addition, the inhibition at 25 µM in the assay on HCT-116 [3] is 100%.
